Source: ChEMBL document CHEMBL3102784, “Salicylanilide diethyl phosphates: synthesis, antimicrobial activity and cytotoxicity” (Bioorg Med Chem, 2014)
Values after ≈ are worked out from the molar mass of the structure shown. Active and inactive are the calls of the source. No cut-off for these calls is given here.

What was measured:
Lichtheimia corymbifera [1] = assay: Antifungal activity against Absidia corymbifera 272 after 48 hrs by broth microdilution method; assay type: functional; conditions: Lichtheimia corymbifera, 272, 48 h
In short: (§1)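 Broth microdilution in RPMI 1640 with glutamine, fluconazole as reference. For yeasts, MIC is ≥80% growth reduction (IC80) versus control. For filamentous fungi, the value is expressed as IC50. Readings at 24 and 48 h.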

Mycobacterium kansasii [2] = assay: Antimycobacterial activity against Mycobacterium kansasii 6509/96 after 14 days; assay type: functional; conditions: 6509/96, 336 h
In short: (§2)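 Micromethod MIC in Šula's semisynthetic medium at 37 °C. Compounds added in DMSO at 1000 down to 0.032 µmol/L. Isoniazid standard in sterile water at 0.5–250 µmol/L. Inocula: H37Rv 10^3, M. avium 10^5, M. kansasii 10^4. Read at 14 and 21 d, plus 7 d for M. kansasii.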

Klebsiella pneumoniae [3] = assay: Antibacterial activity against ESBL-positive Klebsiella pneumoniae J 14368/08 at 500 micromol/L after 24 to 48 hrs by broth microdilution method; assay type: functional, organism-based
In short: (§3)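 Broth microdilution in Mueller–Hinton broth, compounds dissolved in DMSO, tested over a dilution series from 500 downward. MIC taken as ≥95% growth reduction (IC95) versus drug-free control. Benzylpenicillin comparator. Readings at 24 and 48 h.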

[4] = system: Staphylococcus epidermidis; assay: Antibacterial activity against Staphylococcus epidermidis H 6966/08 after 48 hrs by broth microdilution method; assay type: functional; conditions: H 6966/08, 48 h; in short: as §3
[5] = system: Trichophyton mentagrophytes; assay: Antifungal activity against Trichophyton mentagrophytes 445 after 72 hrs by broth microdilution method; assay type: functional; conditions: Trichophyton mentagrophytes, 445, 72 h
In short: (§4)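 Filamentous dermatophyte tested by broth microdilution in RPMI 1640 with glutamine, fluconazole as reference. Value expressed as IC50 relative to growth control. Read at 72 and 120 h.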

Staphylococcus aureus [6] = assay: Antibacterial activity against Staphylococcus aureus CCM 4516/08 after 24 hrs by broth microdilution method; assay type: functional; conditions: CCM 4516/08, 24 h; in short: as §3
Candida tropicalis = assay: Antifungal activity against Candida tropicalis 156 at 500 micromol/L after 24 to 48 hrs by broth microdilution method; assay type: functional, organism-based; in short: as §1
Nakaseomyces glabratus = assay: Antifungal activity against Candida glabrata 20/I at 500 micromol/L after 24 to 48 hrs by broth microdilution method; assay type: functional, organism-based; in short: as §1
Staphylococcus aureus [7] = assay: Antibacterial activity against Staphylococcus aureus CCM 4516/08 after 48 hrs by broth microdilution method; assay type: functional; conditions: CCM 4516/08, 48 h; in short: as §3
Pichia kudriavzevii [8] = assay: Antifungal activity against Candida krusei E28 after 48 hrs by broth microdilution method; assay type: functional; conditions: E28, 48 h; in short: as §1
Aspergillus fumigatus [9] = assay: Antifungal activity against Aspergillus fumigatus 231 after 48 hrs by broth microdilution method; assay type: functional; conditions: Aspergillus fumigatus, 231, 48 h; in short: as §1
Aspergillus fumigatus [10] = assay: Antifungal activity against Aspergillus fumigatus 231 after 24 hrs by broth microdilution method; assay type: functional; conditions: Aspergillus fumigatus, 231, 24 h; in short: as §1
Pichia kudriavzevii [11] = assay: Antifungal activity against Candida krusei E28 after 24 hrs by broth microdilution method; assay type: functional; conditions: E28, 24 h; in short: as §1
Klebsiella pneumoniae [12] = assay: Antibacterial activity against Klebsiella pneumoniae D 11750/08 at 500 micromol/L after 24 to 48 hrs by broth microdilution method; assay type: functional, organism-based; in short: as §3
Mycobacterium kansasii [13] = assay: Antimycobacterial activity against Mycobacterium kansasii My 235/80 after 21 days; assay type: functional; conditions: My 235/80, 504 h; in short: as §2
Lichtheimia corymbifera [14] = assay: Antifungal activity against Absidia corymbifera 272 after 24 hrs by broth microdilution method; assay type: functional; conditions: Lichtheimia corymbifera, 272, 24 h; in short: as §1
HepG2 = assay: Cytotoxicity against human HepG2 cells after 24 hrs by CellTiter assay; assay type: cell-based; conditions: HepG2, 24 h
In short: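 HepG2 cells (passage 27–33) in MEM with 10% FBS, L-glutamine and NEAA, seeded at 1×10^4 per well. Treated next day with compounds at 0.1–100 µM (or 0.1–25 µmol/L), triplicates, <1% DMSO, for 24 h at 37 °C, 5% CO2. MTS reagent added for 2 h, absorbance read at 490 nm. IC50 taken against untreated (100%) and 10% DMSO (0%) controls.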

Candida albicans [15] = assay: Antifungal activity against Candida albicans ATCC 44859 after 24 hrs by broth microdilution method; assay type: functional; conditions: ATCC 44859, 24 h; in short: as §1
Pseudomonas aeruginosa = assay: Antibacterial activity against Pseudomonas aeruginosa CCM 1961 at 500 micromol/L after 24 to 48 hrs by broth microdilution method; assay type: functional, organism-based; in short: as §3
Mycobacterium kansasii [16] = assay: Antimycobacterial activity against Mycobacterium kansasii 6509/96 after 7 days; assay type: functional; conditions: 6509/96, 168 h; in short: as §2
Mycobacterium avium [17] = assay: Antimycobacterial activity against isoniazid, rifampicin, ethambutol and ofloxacin-resistant Mycobacterium avium My 330/88 after 21 days; assay type: functional; conditions: My 330/88, 504 h; in short: as §2
Mycobacterium avium [18] = assay: Antimycobacterial activity against isoniazid, rifampicin, ethambutol and ofloxacin-resistant Mycobacterium avium My 330/88 after 14 days; assay type: functional; conditions: My 330/88, 336 h; in short: as §2
Escherichia coli = assay: Antibacterial activity against Escherichia coli CCM 4517 at 500 micromol/L after 24 to 48 hrs by broth microdilution method; assay type: functional, organism-based; in short: as §3
Enterococcus sp. = assay: Antibacterial activity against Enterococcus sp. J 14365/08 at 500 micromol/L after 24 to 48 hrs by broth microdilution method; assay type: functional, organism-based; in short: as §3
Staphylococcus aureus [19] = assay: Antibacterial activity against methicillin-resistant Staphylococcus aureus H 5996/08 after 48 hrs by broth microdilution method; assay type: functional; conditions: H 5996/08, 48 h; in short: as §3
Candida albicans [20] = assay: Antifungal activity against Candida albicans ATCC 44859 after 48 hrs by broth microdilution method; assay type: functional; conditions: ATCC 44859, 48 h; in short: as §1
Staphylococcus aureus [21] = assay: Antibacterial activity against methicillin-resistant Staphylococcus aureus H 5996/08 after 24 hrs by broth microdilution method; assay type: functional; conditions: H 5996/08, 24 h; in short: as §3
Trichosporon asahii [22] = assay: Antifungal activity against Trichosporon asahii 1188 after 24 hrs by broth microdilution method; assay type: functional; conditions: Trichosporon asahii, 1188, 24 h; in short: as §1
[23] = system: Mycobacterium tuberculosis; assay: Antimycobacterial activity against Mycobacterium tuberculosis H37Rv My 331/88 after 21 days; assay type: functional; conditions: H37Rv My 331/88, 504 h; in short: as §2
Mycobacterium kansasii [24] = assay: Antimycobacterial activity against Mycobacterium kansasii 6509/96 after 21 days; assay type: functional; conditions: 6509/96, 504 h; in short: as §2
Mycobacterium kansasii [25] = assay: Antimycobacterial activity against Mycobacterium kansasii My 235/80 after 14 days; assay type: functional; conditions: My 235/80, 336 h; in short: as §2
Mycobacterium kansasii [26] = assay: Antimycobacterial activity against Mycobacterium kansasii My 235/80 after 7 days; assay type: functional; conditions: My 235/80, 168 h; in short: as §2
Trichosporon asahii [27] = assay: Antifungal activity against Trichosporon asahii 1188 after 48 hrs by broth microdilution method; assay type: functional; conditions: Trichosporon asahii, 1188, 48 h; in short: as §1
[28] = system: Staphylococcus epidermidis; assay: Antibacterial activity against Staphylococcus epidermidis H 6966/08 after 24 hrs by broth microdilution method; assay type: functional; conditions: H 6966/08, 24 h; in short: as §3
[29] = system: Trichophyton mentagrophytes; assay: Antifungal activity against Trichophyton mentagrophytes 445 after 120 hrs by broth microdilution method; assay type: functional; conditions: Trichophyton mentagrophytes, 445, 120 h; in short: as §4
[30] = system: Mycobacterium tuberculosis; assay: Antimycobacterial activity against Mycobacterium tuberculosis H37Rv My 331/88 after 14 days; assay type: functional; conditions: H37Rv My 331/88, 336 h; in short: as §2

SMILES | MIC50 (Lichtheimia corymbifera [1]) | MIC (Mycobacterium kansasii [2]) | Activity (Klebsiella pneumoniae [3]) | MIC95 [4] | MIC50 [5] | MIC95 (Staphylococcus aureus [6]) | Activity (Candida tropicalis) | Activity (Nakaseomyces glabratus) | MIC95 (Staphylococcus aureus [7]) | MIC80 (Pichia kudriavzevii [8]) | MIC50 (Aspergillus fumigatus [9]) | MIC50 (Aspergillus fumigatus [10]) | MIC80 (Pichia kudriavzevii [11]) | Activity (Klebsiella pneumoniae [12]) | MIC (Mycobacterium kansasii [13]) | MIC50 (Lichtheimia corymbifera [14]) | IC50 (HepG2) | MIC80 (Candida albicans [15]) | Activity (Pseudomonas aeruginosa) | MIC (Mycobacterium kansasii [16]) | also measured
CCOP(=O)(OCC)Oc1cc(Cl)ccc1C(=O)Nc1ccc(F)cc1 | > 500 µM | 32 µM (≈ 12.9 µg/mL) | inactive | > 500 µM | 500 µM (≈ 201 µg/mL) | 250 µM (≈ 100 µg/mL) | inactive | inactive | 500 µM (≈ 201 µg/mL) | > 500 µM | > 500 µM | > 500 µM | > 500 µM | inactive | 16 µM (≈ 6.43 µg/mL) | > 500 µM | 33.8 µM | > 500 µM | inactive | 16 µM (≈ 6.43 µg/mL) | MIC (Mycobacterium avium [17]): 32 µM (≈ 12.9 µg/mL); MIC (Mycobacterium avium [18]): 32 µM (≈ 12.9 µg/mL); Activity (Escherichia coli): inactive; Activity (Enterococcus sp.): inactive; MIC95 (Staphylococcus aureus [19]): > 500 µM; MIC80 (Candida albicans [20]): > 500 µM; MIC95 (Staphylococcus aureus [21]): > 500 µM; MIC80 (Trichosporon asahii [22]): > 500 µM; MIC [23]: 16 µM (≈ 6.43 µg/mL); MIC (Mycobacterium kansasii [24]): 32 µM (≈ 12.9 µg/mL); MIC (Mycobacterium kansasii [25]): 16 µM (≈ 6.43 µg/mL); MIC (Mycobacterium kansasii [26]): 16 µM (≈ 6.43 µg/mL); MIC80 (Trichosporon asahii [27]): > 500 µM; MIC95 [28]: > 500 µM; MIC50 [29]: 500 µM (≈ 201 µg/mL); MIC [30]: 16 µM (≈ 6.43 µg/mL)
CCOP(=O)(OCC)Oc1ccc(Cl)cc1C(=O)Nc1cccc(Cl)c1 | > 500 µM | 16 µM (≈ 6.69 µg/mL) | inactive | 125 µM (≈ 52.3 µg/mL) | > 500 µM | 500 µM (≈ 209 µg/mL) | inactive | inactive | 500 µM (≈ 209 µg/mL) | > 500 µM | > 500 µM | > 500 µM | > 500 µM | inactive | 8 µM (≈ 3.35 µg/mL) | > 500 µM | 2.68 µM | > 500 µM | inactive | 8 µM (≈ 3.35 µg/mL) | MIC (Mycobacterium avium [17]): 16 µM (≈ 6.69 µg/mL); MIC (Mycobacterium avium [18]): 16 µM (≈ 6.69 µg/mL); Activity (Escherichia coli): inactive; Activity (Enterococcus sp.): inactive; MIC95 (Staphylococcus aureus [19]): 500 µM (≈ 209 µg/mL); MIC80 (Candida albicans [20]): > 500 µM; MIC95 (Staphylococcus aureus [21]): 500 µM (≈ 209 µg/mL); MIC80 (Trichosporon asahii [22]): > 500 µM; MIC [23]: 4 µM (≈ 1.67 µg/mL); MIC (Mycobacterium kansasii [24]): 16 µM (≈ 6.69 µg/mL); MIC (Mycobacterium kansasii [25]): 8 µM (≈ 3.35 µg/mL); MIC (Mycobacterium kansasii [26]): 8 µM (≈ 3.35 µg/mL); MIC80 (Trichosporon asahii [27]): > 500 µM; MIC95 [28]: 125 µM (≈ 52.3 µg/mL); MIC50 [29]: > 500 µM; MIC [30]: 4 µM (≈ 1.67 µg/mL)
